Measurements published in ChEMBL document CHEMBL1144082, “Orizabins V-VIII, tetrasaccharide glycolipids from the Mexican scammony root (Ipomoea orizabensis)” (1999).
In brackets after ≈: the same amount, converted by molar mass.

Key:
Assay type in all cases: functional
[1] = Cytotoxicity against human SQC1 cells after 72 hrs by SRB method; details: SQC1, 72 h, read-out: ED50 (the source's name)
How it was run: (§1)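 Cell lines kept in RPMI 1640 with 10% fetal bovine serum, 37 °C, 5% CO2, 100% humidity. Log-phase cells treated in triplicate with glycolipids over 0.16–20 μg/mL for 72 h at 37 °C, 5% CO2. Cell concentration determined by sulforhodamine B staining; ED50 taken as dose inhibiting 50% of control growth. Ellipticine as positive control.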

KB = experiment: Cytotoxicity against human KB cells after 72 hrs by SRB method; details: read-out: ED50 (the source's name); how it was run: as §1
OVCAR = experiment: Cytotoxicity against human OVCAR cells after 72 hrs by SRB method; details: read-out: ED50 (the source's name); how it was run: as §1
HCT-15 = experiment: Cytotoxicity against human HCT-15 cells after 72 hrs by SRB method; details: HCT-15, 72 h, read-out: ED50 (the source's name); how it was run: as §1

Structure (SMILES)	EC50 [1]	EC50 (KB)	EC50 (OVCAR)	EC50 (HCT-15)
Cc1c2ccncc2c(C)c2c1[nH]c1ccccc12 [ELLIPTECINE]	0.41 µg/mL (≈ 1.66 µM)	0.33 µg/mL (≈ 1.34 µM)	0.58 µg/mL (≈ 2.35 µM)	0.24 µg/mL (≈ 0.974 µM)
CCCCC[C@H]1CCCCCCCCCC(=O)O[C@H]2[C@H](O)[C@@H](COC(=O)[C@H](C)[C@@H](C)O)O[C@@H](O[C@H]3[C@H](O1)O[C@H](C)[C@@H](O)[C@@H]3O)[C@@H]2O[C@@H]1O[C@@H](C)[C@H](O[C@@H]2O[C@H](C)[C@@H](O)[C@H](O)[C@H]2O)[C@@H](O)[C@H]1OC(=O)[C@@H](C)CC [ORIZABIN VIII]	> 15 µg/mL	7 µg/mL (≈ 6.74 µM)	> 15 µg/mL	> 15 µg/mL
CCCCC[C@H]1CCCCCCCCCC(=O)O[C@@H]2[C@@H](O[C@@H]3O[C@H](C)[C@@H](O)[C@H](O)[C@H]3O)[C@H](C)O[C@@H](O[C@H]3[C@H](O[C@H]4[C@H](O1)O[C@H](C)[C@@H](O)[C@@H]4O)O[C@H](COC(=O)[C@H](C)[C@@H](C)O)[C@@H](O)[C@@H]3O)[C@@H]2OC(=O)[C@@H](C)CC [ORIZABIN VII]	> 15 µg/mL	7 µg/mL (≈ 6.74 µM)	> 15 µg/mL	> 15 µg/mL
CCCCC[C@H]1CCCCCCCCCC(=O)O[C@@H]2[C@@H](O[C@@H]3O[C@H](C)[C@@H](O)[C@H](O)[C@H]3O)[C@H](C)O[C@@H](O[C@H]3[C@H](O[C@H]4[C@H](O1)O[C@H](C)[C@@H](O)[C@@H]4O)O[C@H](COC(=O)[C@@H](C)CC)[C@@H](O)[C@@H]3O)[C@@H]2OC(=O)[C@H](C)[C@@H](C)O [ORIZABIN VI]	> 15 µg/mL	7 µg/mL (≈ 6.74 µM)	> 15 µg/mL	> 15 µg/mL
CCCCC[C@H]1CCCCCCCCCC(=O)O[C@@H]2[C@@H](O[C@@H]3O[C@H](C)[C@@H](OC(=O)[C@H](C)[C@@H](C)O)[C@H](O)[C@H]3O)[C@H](C)O[C@@H](O[C@H]3[C@H](O[C@H]4[C@H](O1)O[C@H](C)[C@@H](O)[C@@H]4O)O[C@H](CO)[C@@H](O)[C@@H]3O)[C@@H]2OC(=O)[C@@H](C)CC [ORIZABIN V]	> 15 µg/mL	7 µg/mL (≈ 6.74 µM)	> 15 µg/mL	> 15 µg/mL
CCCCC[C@H]1CCCCCCCCCC(=O)O[C@@H]2[C@@H](O[C@@H]3O[C@H](C)[C@@H](O)[C@H](O)[C@H]3O)[C@H](C)O[C@@H](O[C@H]3[C@H](O[C@H]4[C@H](O1)O[C@H](C)[C@@H](O)[C@@H]4O)O[C@H](CO)[C@@H](O)[C@@H]3O)[C@@H]2OC(=O)[C@@H](C)CC [SCAMMONIN II]	> 15 µg/mL	7 µg/mL (≈ 7.45 µM)	> 15 µg/mL	> 15 µg/mL
C/C=C(\C)C(=O)O[C@H]1[C@H](O)[C@@H](O)[C@H](O[C@@H]2[C@H]3OC(=O)CCCCCCCCC[C@H](CCCCC)O[C@@H]4O[C@H](C)[C@@H](O)[C@H](O)[C@H]4O[C@@H]4O[C@H](CO)[C@@H](O)[C@H](O)[C@H]4O[C@H](O[C@H]2C)[C@@H]3OC(=O)[C@@H](C)CC)O[C@@H]1C [SCAMMONIN I]	> 15 µg/mL	7 µg/mL (≈ 6.85 µM)	> 15 µg/mL	> 15 µg/mL
